Here are results for six molecules from ChEMBL document CHEMBL1123789, “Synthesis of beta-carboline-benzodiazepine hybrid molecules: use of the known structural requirements for benzodiazepine and beta-carboline binding in designing a novel, high-affinity ligand for the benzodiazepine receptor” (J Med Chem, 1987).

Experiment [1] concerns the target GABA-A receptor; anion channel. Kind of experiment: Displacement of [3H]beta-CCE from GABA-A benzodiazepine receptor of rat cerebral cortex membranes. The format is cell membranes, Membrane. Summed up:
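Rat cerebral cortex membranes, washed in 50 mM Tris-HCl pH 7.4, stored at −20 °C for at least 24 h. 60 µg protein incubated 60 min at 0 °C with 0.4 nM [3H]-β-CCE (final) and test compound from 5×10^-10 to 10^-5 M. Nonspecific binding was defined with 1 µM unlabeled β-CCE. Bound ligand collected by GF/B filtration and counted by scintillation. Duplicates; IC50 from Hofstee analysis.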
Background: Displacement assays read how much labelled ligand stays bound in the presence of the test substance.

In experiment [2] the target is GABA-A receptor; anion channel. The experiment in a line: Displacement of [3H]flunitrazepam from GABA-A benzodiazepine receptor of rat cerebral cortex membrane. It counts as tissue-based. The essentials:
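Rat cerebral cortex homogenised in ice-cold 50 mM Tris-HCl pH 7.4, washed by centrifugation, frozen at -20 °C ≥24 h. Filtration on glass fibre, scintillation counting, duplicates; IC50 by Hofstee analysis.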

Experiment [3] deals with T1, GABA-A receptor; anion channel (Mus musculus) (UniProt Q8BHJ7+P26048+Q8QZW7+P50571+Q9R0Y8+P22723+A2AMW3+P62812+Q9JLF1+P26049+P22933+Q9D6F4+P63080+P27681+P16305). Kind of experiment: In vivo displacement of [3H]flunitrazepam to GABA-A benzodiazepine receptor of mouse cortex at 10 mg/kg, 10 min. The format is organism-based. On the set-up: dose 10 mg/kg. Summed up:
(§1)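 Male Swiss mice received [3H]flunitrazepam 200 µCi/kg iv via tail vein. Test compound, 10 mg/kg suspended in Tween 80, was given 10 min later and 10 min before decapitation. Cerebellum, cortex and hippocampus were homogenized in cold 50 mM Tris-HCl pH 7.4. Crude homogenate (12 mg wet tissue) was filtered on GF/B and counted, as pCi/mg wet tissue.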

Experiment [4] addresses T1, GABA-A receptor; anion channel (Mus musculus). Kind of experiment: In vivo binding of [3H]flunitrazepam to GABA-A benzodiazepine receptor of mouse hippocampus after maximal Diazepam (10 mg/kg, 40 min). It counts as organism-based. The essentials: (§2)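 Nonspecific in vivo binding. Diazepam 10 mg/kg was given to male Swiss mice 40 min before iv [3H]flunitrazepam (200 µCi/kg) and 60 min before decapitation. Cerebellum, cortex and hippocampus were homogenized in cold 50 mM Tris-HCl pH 7.4. Crude homogenate (12 mg wet tissue) was filtered on GF/B and counted, as pCi/mg wet tissue.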

The target is the same in experiment [5]. Kind of experiment: In vivo total binding of [3H]flunitrazepam (200uCi/kg, 20 min) to GABA-A benzodiazepine receptor of mouse cerebellum. It counts as organism-based. The essentials:
(§3)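 Male Swiss mice received [3H]flunitrazepam 200 µCi/kg in saline via tail vein, 20 min before decapitation. Cerebellum, cortex and hippocampus were dissected on ice and homogenized in ice-cold 50 mM Tris-HCl pH 7.4. Two 600-µL aliquots (12 mg wet tissue) were filtered on GF/B, washed twice and counted. Results given as pCi/mg wet tissue.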

Experiment [6] shares this target. The experiment in a line: In vivo binding of [3H]flunitrazepam to GABA-A benzodiazepine receptor of mouse cortex after maximal Diazepam (10 mg/kg, 40 min). The format is organism-based. The essentials: as §2
Experiment [7] has the same target. Kind of experiment: In vivo displacement of [3H]flunitrazepam to GABA-A benzodiazepine receptor of mouse cerebellum at 10 mg/kg, 10 min. The format is organism-based. On the set-up: dose 10 mg/kg. The essentials: as §1
The target is the same in experiment [8]. Kind of experiment: In vivo binding of [3H]flunitrazepam to GABA-A benzodiazepine receptor of mouse cerebellum after maximal Diazepam (10mg/kg, 40 min). It counts as organism-based. The essentials:
as §2

For experiment [9] the target is unchanged. Kind of experiment: In vivo total binding of [3H]flunitrazepam (200uCi/kg, 20 min) to GABA-A benzodiazepine receptor of mouse hippocampus. The format is organism-based. The essentials:
as §3

The target is the same in experiment [10]. Kind of experiment: In vivo displacement of [3H]flunitrazepam to GABA-A benzodiazepine receptor of mouse hippocampus at 10 mg/kg, 10 min. On the set-up: dose 10 mg/kg. It counts as organism-based. Summed up: as §1
Experiment [11] shares this target. Kind of experiment: In vivo total binding of [3H]flunitrazepam (200uCi/kg, 20 min) to GABA-A benzodiazepine receptor of mouse cortex. It counts as organism-based. Summed up: as §3

Some results are limits rather than exact numbers.

As a reminder, the IC50 is the midpoint of a concentration-inhibition curve. A lower IC50 goes with greater potency in that assay. For the molecule `CCOC(=O)C1=CC2c3ccccc3NC2C=N1` (stereo unspecified), the IC50 in experiment [1] worked out at 0.006 µM; in experiment [2], 0.0025 µM.

Consider `O=C1Nc2ccccc2Cn2cc3nc4ccccc4c-3cc21`, for which the IC50 in experiment [1] stood at 2 µM; in [2], 6 µM.

With `CN1C(=O)CN=C(c2ccccc2F)c2cc([N+](=O)[O-])ccc21` [FLUNITRAZEPAM], the IC50 in experiment [1] was found to be 0.008 µM; in experiment [2] it was 0.003 µM.

For `O=C1Nc2ccccc2CN2Cc3[nH]c4ccccc4c3CC12` (stereo unspecified), the IC50 in [1] and in [2] was more than 100 µM in each case.

Regarding `O=C1Nc2ccccc2C(=O)N2Cc3[nH]c4ccccc4c3CC12` (stereo unspecified), the IC50 in experiment [1] and in [2] was more than 100 µM each time.

As to `O=c1[nH]c2ccccc2c(=O)n2cc3nc4ccccc4c-3cc12`, the Total binding in [3] is 88 pCi mg-1; in experiment [5], 71.2 pCi mg-1; in experiment [7] it was 78.8 pCi mg-1; in [9] it was 95.5 pCi mg-1; in [10], 96.8 pCi mg-1; in experiment [11] it was 85 pCi mg-1. Moreover, the IC50 in [1] was 0.047 µM; in [2] it was 0.023 µM. In addition, the values for the Binding in experiment [4], in experiment [6] and in experiment [8] were 25.6 pCi mg-1, 26.7 pCi mg-1 and 24.1 pCi mg-1, respectively.
